RAD52 anneal inh: RAD52 DNA annealing inhibitors, primary screen, biochemical, FRET, single point, set 2. DNA repair protein RAD52 homolog (Homo sapiens), P43351. recombinant RAD52 DNA annealing, FRET fluorescence. inhibition, % at 18.7 µM. AID 651710, 2012. 360,000 compounds, 0.46% hits;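 active = every replicate showing at least 50% inhibition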
INS-1E GSIS act: GLuc luminescence reporter in INS-1E cells, primary screen for activators of glucose-dependent secretion of insulin | INS-1E GLuc reporter insulin secretion, 2-3 h | activation, % at 16.6 µM | 370,000 compounds, 0.61% hits;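 active = lowest replicate activation of at least 40%, so every replicate reaches that level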;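 also: 0% = median of neutral control wells and 100% = median of IBMX positive control wells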
RAD54 inh: inhibitors of human RAD54 branch migration, primary screen, biochemical, fluorescence, single point | DNA repair and recombination protein RAD54-like (Homo sapiens), Q92698 | RAD54 Holliday junction branch migration, FAM/BHQ fluorescence | inhibition, % at 10.4 µM | 360,000 compounds, 0.14% hits;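 active = mean normalized replicate activity at least 40 and at least half of replicates scoring 40 or more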;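 also: 0% = median of neutral control wells and 100% = median of positive control wells; inhibitors cause a drop in the FAM fluorescence signal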
Target sequence (Q92698 whole entry, looked up): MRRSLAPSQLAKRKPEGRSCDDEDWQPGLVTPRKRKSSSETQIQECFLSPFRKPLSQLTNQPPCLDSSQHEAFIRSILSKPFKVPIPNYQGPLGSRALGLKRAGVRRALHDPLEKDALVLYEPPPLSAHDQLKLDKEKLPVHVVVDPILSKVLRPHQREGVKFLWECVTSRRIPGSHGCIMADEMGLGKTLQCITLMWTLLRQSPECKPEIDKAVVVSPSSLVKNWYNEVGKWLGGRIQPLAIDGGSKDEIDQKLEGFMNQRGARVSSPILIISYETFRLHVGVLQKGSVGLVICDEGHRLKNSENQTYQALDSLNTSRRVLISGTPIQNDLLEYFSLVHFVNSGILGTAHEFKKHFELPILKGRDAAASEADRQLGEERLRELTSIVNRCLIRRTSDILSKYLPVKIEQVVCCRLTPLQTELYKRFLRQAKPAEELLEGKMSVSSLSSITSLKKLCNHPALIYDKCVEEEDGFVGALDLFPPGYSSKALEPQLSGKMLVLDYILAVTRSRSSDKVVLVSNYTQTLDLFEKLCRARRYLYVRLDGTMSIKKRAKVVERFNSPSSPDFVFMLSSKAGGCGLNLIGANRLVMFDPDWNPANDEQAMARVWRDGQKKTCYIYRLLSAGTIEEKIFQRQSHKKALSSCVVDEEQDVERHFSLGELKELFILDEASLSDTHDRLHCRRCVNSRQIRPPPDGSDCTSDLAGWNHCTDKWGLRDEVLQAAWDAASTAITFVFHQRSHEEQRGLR
AF4-AF9 inh: inhibitors of AF4 peptide binding to AF9, primary screen, biochemical, AlphaScreen, biotin-AF4 peptide, FLAG-AF9, single point; inhibition, % at 10 µM; Protein AF-9 (Homo sapiens), P42568; 350,000 compounds, 0.47% hits;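 active = every replicate reaching a set inhibition limit, whatever the replicate mean, cut at about 25% in these data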;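 also: 0% = plate neutral control median and 100% = total signal loss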
E-selectin induc: E-selectin induction in HUVECs, primary screen, imaging, HUVEC, immunofluorescence imaging, single point. 260,000 compounds, 0.37% hits. P16581. activation, % at 7.58 µM. normalized: neutral wells 0, TNF-alpha wells 100;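 active = mean E-selectin-positive cell signal at least 10% of the positive control, reached in at least 60% of replicates, without over 20% cell loss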
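Read-out: % PE-positive cells | Test system: HUVEC | Doses: One compound dose added by pin transfer | Buffer or medium: EGM-2 over gelatin coat | Signal: Immunofluorescence imaging | Benchmarks: TNF-alpha, DMSO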
rRNA inh HTS: reduced GFP signal of wild-type E. coli, primary screen, bacterial rRNA inhibitor project, GFP/RFP fluorescence, OD600, single point | E. coli WT GFP vs humanized-ribosome RFP mutants, 24 h; hits give low values; DMSO median 0, no signal -100 | GFP signal change (wild-type ribosome), % (no concentration beside the values) | 350,000 compounds, 1.6% hits | AID 720706, 2013;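 active = significant combined selectivity score with lowered wild-type GFP, culture density cut under 30%, mutant RFP and density less affected; inactive = any of these conditions unmet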
The depositor's hits bear a star; ? = inconclusive; . = not tested or not shown. An excerpt weighted towards active compounds, which were near 2.6% of everything screened.

SMILES	RAD52 anneal inh	INS-1E GSIS act	RAD54 inh	AF4-AF9 inh	E-selectin induc	rRNA inh HTS
O=c1[nH]c(/C=C/c2ccc(OC(F)F)cc2)nc2c1cnn2-c1ccccc1	.	85*	.	.	.	.
COc1ccc(NC(=O)N[C@H]2CC[C@@H](CCn3cc(C4(O)CCCC4)nn3)O[C@@H]2CO)cc1	-2	-7	-4	-1	0	1
Cc1ccc(Cn2nnnc2CN2CCC(O)(c3ccc(F)cc3)CC2)cc1	8	1	4	1	.	-27*
CC(C)(O)c1[nH]c2ccc(C#N)cc2c1C(C)(C)O	-10	-8	.	46*	1	-4
CCCCCn1c(SC(C)C(C)=O)nc2c1c(=O)[nH]c(=O)n2C (centres undefined)	-7	73*	-6	-5	0	-2
CCc1ccccc1NC(=S)N1N=CCC1c1ccccc1 (centres undefined)	4	-2	6	-1	.	-5
C[C@@H]1CN([C@@H](C)CO)C(=O)c2cccc(NC(=O)Nc3ccc4c(c3)OCO4)c2O[C@H]1CN(C)CC1CCCCC1	14	-18	-3	7	0	-9
C[C@@H]1CN([C@H](C)CO)C(=O)c2cccc(NC(=O)C3CCCCC3)c2O[C@H]1CN(C)C(=O)Nc1ccc(C(F)(F)F)cc1	7	2	0	0	1	-3
CC(=O)Nc1sc(N/N=C/c2ccc(C)cc2)nc1-c1ccc(C)cc1	-15	11	.	1	.	-1
COc1cccc(-c2sc3ccc(OC)cc3c2-c2ccc(OCCN(C)C)cc2)c1	-34	132*	3	11	.	-51
CCN(CC)CCOc1ccc2c(c1)C(=NO)c1cc(OCCN(CC)CC)ccc1-2	.	8	125*	.	.	.
CCN(CC)CCNc1nc2cc(OC)c(OC)cc2c2nc(-c3ccccc3)nn12	.	10	106*	.	.	.
Cc1ccc(S(=O)(=O)N(C)C[C@H]2Oc3ccc(NC(=O)Cc4cn(C)c5ccccc45)cc3C(=O)N([C@@H](C)CO)C[C@H]2C)cc1	.	-5	2	0	0	1
C[C@@H]1CN([C@H](C)CO)C(=O)c2cc(-c3cccnc3)cnc2O[C@H]1CN(C)C(=O)Nc1ccc2c(c1)OCO2	10	15	1	-3	0	-2
C[C@@H]1CN([C@@H](C)CO)C(=O)c2cc(-c3ccccc3)cnc2O[C@@H]1CN(C)Cc1ccc(C(=O)O)cc1	10	12	8	-8	0	-1
CCCNC(=O)N(C)C[C@H]1Oc2ncc(C3=CCCC3)cc2C(=O)N([C@H](C)CO)C[C@@H]1C	4	13	1	-2	134*	1
CCc1cc2c(=O)[nH]c(-c3ccncc3)nc2s1	-20	16	.	-8	-1	-13
C[C@@H]1CCCCO[C@H](CN(C)C)[C@H](C)CN([C@@H](C)CO)C(=O)c2cc(NC(=O)Nc3ccc(C(F)(F)F)cc3)ccc2O1	23	-8	13	5	0	-5
OCCCNc1ncnc2scc(-c3ccc(Cl)cc3)c12	-10	90*	-2	-2	.	-15
CO[C@@H]1CN(C)C(=O)c2cc(NS(=O)(=O)c3ccccc3)ccc2OC[C@H](C)N(Cc2nccs2)C[C@@H]1C	-1	-13	-2	1	0	-2
Cc1cc(NC(=O)COC(=O)CSCc2ccc(Cl)c(Cl)c2)no1	-9	13	-1	7	.	-22*
CN(C)S(=O)(=O)c1ccc(Cl)c(NC(=O)CSc2nnnn2-c2ccc(O)cc2)c1	-85	13	.	2	2	-29*
CCCNC(=O)N1C[C@H](O)COC[C@@H]2O[C@@H](CC(=O)N3CCCCC3)CC[C@H]21	-3	6	0	-3	0	2
Cc1ccc(S(=O)(=O)N(C)C[C@H]2Oc3ccc(NC(=O)C4CCCCC4)cc3C(=O)N([C@@H](C)CO)C[C@H]2C)cc1	-4	-9	1	-12	0	-4
O=C(Nc1nnc(C2=COCCO2)o1)c1ccc(Cl)cc1	-2	1	.	?	.	-55
SMILES	RAD52 anneal inh	INS-1E GSIS act	RAD54 inh	AF4-AF9 inh	E-selectin induc	rRNA inh HTS
O=C(O)CCN1c2ccccc2Sc2ccccc21	-7	69*	-4	0	0	0
CC1CCC(NC(=O)CCN2C(=O)C3C4C=CC(C4)C3C2=O)CC1 (centres undefined)	-5	-5	-13	-2	177*	6
C[C@H]1CN([C@@H](C)CO)C(=O)c2cc(C#CC3CC3)cnc2O[C@@H]1CN(C)S(C)(=O)=O	5	10	-1	-4	-2	3
c1ccc(-c2cc3c(N4CCCC4)ncnc3s2)cc1	-11	4	.	1	.	3
COc1ccc(CN(C)C[C@@H]2Oc3ccc(NC(=O)Nc4ccc(F)cc4)cc3C(=O)N([C@H](C)CO)C[C@H]2C)cc1	16	-15	72*	7	2	-4
CN(C(=O)C1CCCN(c2ncnc3c2nc2n3CCCCC2)C1)c1cccc(Cl)c1 (centres undefined)	6	-36	1	3	.	-36*
COc1ccc(S(=O)(=O)Nc2ccc3c(c2)CC(=O)N([C@H](C)CO)C[C@H](C)[C@H](CN(C)S(=O)(=O)c2ccccc2)O3)cc1	.	2	-3	.	-1	-1
Cc1sc2ncnc(N3CCC(C(=O)NNC(=O)COc4cccc(C(F)(F)F)c4)CC3)c2c1C	-30	-6	.	0	0	-19*
Cc1cccnc1NC(=O)c1cccc(S(=O)(=O)N2CCCC2)c1	-1	9	-5	-1	.	1
CO[C@H]1CN(C)C(=O)c2ccc(NC(C)=O)cc2OC[C@@H](C)N(C(=O)c2ccccc2)C[C@@H]1C	-4	2	5	3	0	-1
O=C(CN1C(=O)NC(Cc2ccccc2)C1=O)Nc1ccc(F)c(Cl)c1 (centres undefined)	-8	-12	5	0	18	-28*
Cc1ccn2c(Nc3ccccc3)c(-c3ccccn3)nc2c1	0	-5	-6	-21	.	7
CC1(C(=O)NCC2CCCCC2)CCN1CCc1ccccc1 (centres undefined)	3	80*	-7	0	0	-39
COc1ccccc1-c1cc(C(=O)NN)[nH]n1	-1	0	-11	-19	23	-20*
